In ChEMBL document CHEMBL3045864, “Fungistatic activity of bicyclo[4.3.0]-γ-lactones” (J Agric Food Chem, 2011):
≈ marks a conversion by molar mass, not a printed value.

Key:
Assay type in all cases: functional, organism-based
Penicillium citrinum = test: Fungistatic activity against Penicillium citrinum AM 354 assessed as effect on diameter of fungal growth zone
How it was run: (§1)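 Agar dilution growth-zone assay. Lactones in DMSO were mixed into sterilized potato dextrose agar (0.01 mL DMSO per 1 mL agar) at final concentrations of 50–300 μg/mL. A fungal mycelium plug was placed on the agar and grown at 27 °C and 60–80% relative humidity. Growth-zone diameters were measured once DMSO-only control colonies reached 5.5–6.0 cm. Inhibition = (1 − Da/Db) × 100%. IC50 was taken from four concentrations, each run in triplicate. DDAC served as reference.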

Fusarium tricinctum = test: Fungistatic activity against Fusarium tricinctum AM 16 assessed as effect on diameter of fungal growth zone; how it was run: as §1
Fusarium oxysporum = test: Fungistatic activity against Fusarium oxysporum AM 13 assessed as effect on diameter of fungal growth zone; how it was run: as §1
Fusarium culmorum = test: Fungistatic activity against Fusarium culmorum AM 282 assessed as effect on diameter of fungal growth zone; how it was run: as §1
Aspergillus ochraceus = test: Fungistatic activity against Aspergillus ochraceus AM 456 assessed as effect on diameter of fungal growth zone; how it was run: as §1
[1] = Fusarium oxysporum, AM 13, read-out: IC50
[2] = Fusarium culmorum, AM 282, read-out: IC50

Row | SMILES | IC50 (Penicillium citrinum) [µg/mL] | IC50 (Fusarium tricinctum) [µg/mL] | IC50 (Fusarium oxysporum; [1]) [µg/mL] | IC50 (Fusarium culmorum; [2]) [µg/mL] | IC50 (Aspergillus ochraceus) [µg/mL] | IC50 (Fusarium oxysporum) [µg/mL] | IC50 (Fusarium culmorum) [µg/mL]
1 | O=C1OC[C@H]2C[C@@H](Br)[C@H](Br)C[C@@H]12 (racemic) | 306 (≈ 1030 µM) | 110 (≈ 371 µM) | 30.1 (≈ 101 µM) | 81.5 (≈ 274 µM) | 219 (≈ 735 µM) |  | 
2 | O=C1OC[C@@H]2C[C@@H]3O[C@@H]3C[C@H]12 |  |  | 51.9 (≈ 337 µM) | 59.7 (≈ 387 µM) |  |  | 
3 | CC1(C)OC(=O)[C@H]2C[C@@H](O)[C@H](Br)C[C@H]21 (racemic) | 212 (≈ 806 µM) | 162 (≈ 617 µM) | 170 (≈ 648 µM) | 166 (≈ 632 µM) | 220 (≈ 838 µM) |  | 
4 | O=C1OC[C@@H]2C[C@@H](Br)[C@H](Br)C[C@H]12 |  |  | 47.5 (≈ 159 µM) | 90.5 (≈ 304 µM) |  |  | 
5 | O=C1OCC2CCC(O)CC12 (racemic) | > 350 | 161 (≈ 1030 µM) | 127 (≈ 811 µM) | 121 (≈ 773 µM) | 212 (≈ 1360 µM) |  | 
6 | CCCCCCCCCC[N+](C)(C)CCCCCCCCCC.[Cl-] [DIDECYLDIMETHYLAMMONIUM CHLORIDE] | 41.6 | 27.9 | 24.2 | 24.5 | 51.3 |  | 
7 | O=C1OC[C@@H]2CC=CC[C@H]12 |  |  | 222 (≈ 1610 µM) | 171 (≈ 1240 µM) |  |  | 
8 | O=C1OC[C@H]2CCCC[C@@H]12 (racemic) | > 350 | 222 (≈ 1580 µM) | 314 (≈ 2240 µM) | 147 (≈ 1050 µM) | 187 (≈ 1330 µM) |  | 
9 | O=C1OC[C@H]2C[C@H]3O[C@H]3C[C@@H]12 (racemic) | 312 (≈ 2030 µM) | 156 (≈ 1020 µM) | 72.2 (≈ 468 µM) | 90.4 (≈ 586 µM) | 141 (≈ 915 µM) |  | 
10 | O=C1OC[C@H]2CC=CC[C@@H]12 (racemic) | > 350 | 221 (≈ 1600 µM) | 282 (≈ 2040 µM) | 184 (≈ 1330 µM) | 171 (≈ 1240 µM) |  | 
11 | CC1(C)OC(=O)[C@H]2C[C@H]3O[C@H]3C[C@H]21 (racemic) | > 350 | 180 (≈ 991 µM) | 95.3 (≈ 523 µM) | 142 (≈ 777 µM) | 142 (≈ 780 µM) |  | 
12 | CC1(C)OC(=O)[C@@H]2CCCC[C@@H]21 |  |  | 162 (≈ 965 µM) | 121 (≈ 717 µM) |  |  | 
13 | O=C1OC[C@H]2CCC[C@H](Br)[C@@H]12 (racemic) | 282 (≈ 1290 µM) | 173 (≈ 791 µM) | 184 (≈ 840 µM) | 133 (≈ 608 µM) | 244 (≈ 1120 µM) |  | 
14 | O=C1OC[C@@H]2CCCC[C@H]12 |  |  | 261 (≈ 1860 µM) | 169 (≈ 1210 µM) |  |  | 
15 | CC1(C)OC(=O)[C@@H]2CCCC[C@@H]21 (racemic) | 292 (≈ 1730 µM) | 213 (≈ 1260 µM) |  |  | 160 (≈ 949 µM) | 179.1 (≈ 1060 µM) | 134.5 (≈ 799 µM)
16 | O=C1OC[C@@H]2C[C@@H](Br)[C@H](O)C[C@H]12 (racemic) | 292 (≈ 1240 µM) | 211 (≈ 898 µM) | 141 (≈ 600 µM) | 172 (≈ 733 µM) | 141 (≈ 599 µM) |  | 
17 | O=C1OC(=O)[C@@H]2CC=CC[C@H]12 | > 350 | 289 (≈ 1900 µM) | 220 (≈ 1450 µM) | 310 (≈ 2040 µM) | 287 (≈ 1880 µM) |  | 
18 | CC1(C)OC(=O)[C@H]2CC=CC[C@H]21 (racemic) | 274 (≈ 1650 µM) | 205 (≈ 1230 µM) | 188 (≈ 1130 µM) | 183 (≈ 1100 µM) | 159 (≈ 958 µM) |  | 
19 | O=C1OC(=O)C2CCCCC12 (racemic) | > 350 | 303 (≈ 1960 µM) | 240 (≈ 1560 µM) | 292 (≈ 1890 µM) | 342 (≈ 2220 µM) |  | 
20 | CC1(C)OC(=O)[C@H]2C[C@@H](Br)[C@H](Br)C[C@H]21 (racemic) | 255 (≈ 782 µM) | 191 (≈ 586 µM) | 80.2 (≈ 246 µM) | 155 (≈ 474 µM) | 121 (≈ 371 µM) |  | 
